# Assay results as given in ChEMBL document CHEMBL2311257, “Synthesis and antioxidant activity of thymol and carvacrol based Schiff bases” (Bioorg Med Chem Lett, 2013).
# The source made the active and inactive calls. The calls are words filed in the database; no cut-off is given here.
# Columns and labels:
# Type in all cases: functional
# [1] = system: Radical scavenging activity; assay: Antioxidant activity assessed as DPPH radical scavenging activity in chloroform solution at 100 ug/mL
# [2] = system: Radical scavenging activity; assay: Antioxidant activity assessed as DPPH radical scavenging activity in chloroform solution at 25 ug/mL
# [3] = system: Radical scavenging activity; assay: Antioxidant activity assessed as DPPH radical scavenging activity in chloroform solution at 50 ug/mL
# [4] = system: Radical scavenging activity; assay: Antioxidant activity assessed as DPPH radical scavenging activity in chloroform solution at 10 ug/mL
# [5] = system: Radical scavenging activity; assay: Antioxidant activity assessed as DPPH radical scavenging activity in ethanol solution at 50 ug/mL
# How it was run: (§1)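 Compound dissolved in ethanol, then ethanolic DPPH added. Incubated 30 min in the dark. DPPH decrease read as absorbance at 517 nm against an ethanol blank, with ascorbic acid as reference. % activity = [(A0 − Ai)/A0] × 100, where A0 is absorbance without compound and Ai with compound. IC50 taken from activity across concentrations.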
# [6] = system: Radical scavenging activity; assay: Antioxidant activity assessed as DPPH radical scavenging activity in ethanol solution at 100 ug/mL; how it was run: as §1
# [7] = system: Radical scavenging activity; assay: Antioxidant activity assessed as DPPH radical scavenging activity in chloroform solution at 5 ug/mL
# [8] = system: Radical scavenging activity; assay: Antioxidant activity assessed as DPPH radical scavenging activity in ethanol solution at 25 ug/mL; how it was run: as §1
# [9] = system: Radical scavenging activity; assay: Antioxidant activity assessed as DPPH radical scavenging activity in ethanol solution at 5 ug/mL; how it was run: as §1
# [10] = system: Radical scavenging activity; assay: Antioxidant activity assessed as DPPH radical scavenging activity in ethanol solution at 10 ug/mL; how it was run: as §1
# [11] = Antioxidant activity assessed as ABTS radical scavenging activity at 5 ug/mL
# How it was run: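 ABTS radical cation solution diluted in ethanol to an absorbance of 0.7–0.9 at 734 nm, 30 °C. Equal volume added to ethanolic compound solution (5 µg/mL). Absorbance read after 1 min and converted to percent inhibition.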
# [12] = system: Radical scavenging activity; assay: Antioxidant activity assessed as DPPH radical scavenging activity in chloroform solution
# [13] = system: Radical scavenging activity; assay: Antioxidant activity assessed as DPPH radical scavenging activity in ethanol solution; how it was run: as §1
IC50 [12] [µg/mL],IC50 [13] [µg/mL],Compound,Activity [1] [%],Activity [2] [%],Activity [3] [%],Activity [4] [%],Activity [5] [%],Activity [6] [%],Activity [7] [%],Activity [8] [%],Activity [9] [%],Activity [10] [%],Activity [11]
13.32,9.02,Cc1cc(O)c(C(C)C)cc1/N=C/c1ccc(O)cc1,93,70.2,84.5,50,89.8,92.9,26,77.1,24.4,51.8,Active
18.73,11.97,Cc1cc(/N=C/c2cc(Br)cc(Br)c2O)c(C(C)C)cc1O,88.5,65.8,77.4,44.4,79.3,90.8,28.1,72,31.5,47.3,Active
10.69,7.55,Cc1cc(O)c(C(C)(C)C)cc1/N=C/c1cc(Br)c(O)c(Br)c1,95.3,78.5,85.7,50.3,95.8,95.8,24.2,82.8,23.9,49,Active
14.36,10.54,Cc1cc(O)c(C(C)(C)C)cc1/N=C/c1ccccc1O,90.9,70,85.7,48.6,86.4,90.7,24.9,69.6,29,51,Active
19.62,20.2,COc1cc(/C=N/c2cc(C(C)(C)C)c(O)cc2C)cc(OC)c1,89.5,67.9,86.6,36.8,76.9,80.4,27,66.1,26.3,43.8,Active
14.26,8.77,Cc1cc(O)c(C(C)(C)C)cc1/N=C/c1ccc(O)cc1,92.6,63.3,82.3,49.6,89.3,94.6,31,70.9,31,50.8,Active
16.09,11.61,Cc1cc(/N=C/c2ccccc2O)c(C(C)C)cc1O,90.4,65.1,86.1,40.8,79.9,89.3,32.6,70.6,33,46.8,Active
19.19,12.76,Cc1cc(O)c(C(C)C)cc1/N=C/c1cc(Br)cc(Br)c1O,85.3,68.3,78.1,45.1,85.9,88.7,24.3,75.9,26.8,44.2,Active
22.03,22.96,COc1cc(/C=N/c2cc(C(C)C)c(O)cc2C)cc(OC)c1OC,89.9,68.2,82.9,39.8,73.3,83.1,20.7,65.4,26,41.6,Active
19.12,18.66,COc1ccc(/C=N/c2cc(C(C)C)c(O)cc2C)cc1OC,88.9,72,85.2,41.9,84.1,89.4,20.6,73.4,19.7,43.3,Active
14.77,11.79,Cc1cc(O)c(C(C)C)cc1/N=C/c1ccccc1O,91,70.6,88.1,47.1,82,88.3,23.9,70.7,29.2,49.3,Active
18.6,18.79,COc1cc(/C=N/c2cc(C(C)(C)C)c(O)cc2C)cc(OC)c1OC,91.8,75.8,81.7,45.2,81,84.4,17.3,65.4,25.9,44.9,Active

# Continued, molecule first:
Compound,IC50 [12] [µg/mL],IC50 [13] [µg/mL],Activity [1] [%],Activity [2] [%],Activity [3] [%],Activity [4] [%],Activity [5] [%],Activity [6] [%],Activity [7] [%],Activity [8] [%],Activity [9] [%],Activity [10] [%],Activity [11]
COc1ccc(/C=N/c2cc(C(C)(C)C)c(O)cc2C)cc1,17.55,13.92,89.8,82.6,87.3,36.3,83.4,90.6,19.7,65,29.2,50,Active
COc1ccc(/C=N/c2cc(C(C)C)c(O)cc2C)cc1,15.79,12.54,90.2,74.1,87.7,44.6,85,88.5,21.8,77.5,27.3,43.3,Active
COc1ccc(/C=N/c2cc(C)c(O)cc2C(C)C)cc1,16.24,13.5,88.7,67.1,78.4,41,78.9,89.5,34.2,69.2,30.9,47.5,Active
COc1ccc(/C=N/c2cc(C(C)(C)C)c(O)cc2C)cc1OC,22.05,17.03,87.1,72,82.1,35.3,81.9,90,22.6,62.2,27.4,49,Active
COc1ccc(/C=N/c2cc(C)c(O)cc2C(C)C)cc1OC,20.1,18.12,89.8,64.2,82.3,43,75.5,87.8,25.4,67.5,29.1,44.1,Active
Cc1cc(O)c(C(C)(C)C)cc1/N=C/c1cc(Br)cc(Br)c1O,13.46,11.45,90.7,76.4,86.1,45.2,88.8,90.1,24.6,72.7,26.7,48.2,Active
Cc1cc(/N=C/c2ccc(O)cc2)c(C(C)C)cc1O,15.13,9.76,88.1,66.2,75.9,42.8,82.9,92.2,36.1,70.4,33.7,48.6,Active
COc1cc(/C=N/c2cc(C)c(O)cc2C(C)C)cc(OC)c1,25.79,22.02,88.4,61.7,79.1,39.3,74.2,85.8,20.4,65.7,27.5,40.7,Active
COc1cc(/C=N/c2cc(C)c(O)cc2C(C)C)cc(OC)c1OC,25.2,19.05,88,64.2,75.7,41.8,76.5,87.4,19.7,66.1,26.4,45.7,Active
